Our source for the IC50 values is ChEMBL document CHEMBL1132700, “Design, synthesis, structure-activity relationships, and biological characterization of novel arylalkoxyphenylalkylamine sigma ligands as potential antipsychotic drugs” (J Med Chem, 1999).

For one assay, the target named is D(2) dopamine receptor (Rattus norvegicus, UniProt P61169). As to the kind of experiment: Inhibitory concentration against radioligand [3H](-)-sulpiride binding to Dopamine receptor D2 in rat. Summed up:
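Striatal membranes from male Wistar rats (200–250 g), homogenized in 50 mM Tris/HCl pH 7.7, washed by repeated 50000g spins. Filtration on PEI-soaked glass-fiber filters, then scintillation counting. IC50 by nonlinear curve fitting, duplicate determinations.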

Assay [1] addresses Sigma non-opioid intracellular receptor 1 (Rattus norvegicus, UniProt Q9R0C9). As to the kind of experiment: Inhibitory concentration against radioligand [3H]3-PPP binding to Sigma opioid receptor type 1 in rat brain membrane. It counts as cell membranes. Put shortly: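 Rat whole-brain membranes from male Wistar rats (200–250 g), homogenized in 50 mM Tris/HCl pH 7.7, washed by repeated 50000g spins. Incubated with 2 nM [3H]-(+)-3-PPP and at least five concentrations of unlabeled drug. Filtered on polyethylenimine-soaked glass-fiber filters and counted by scintillation. IC50 from nonlinear curve fitting of competition data, duplicate determinations.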

Sequence of D(2) dopamine receptor (P61169 whole entry): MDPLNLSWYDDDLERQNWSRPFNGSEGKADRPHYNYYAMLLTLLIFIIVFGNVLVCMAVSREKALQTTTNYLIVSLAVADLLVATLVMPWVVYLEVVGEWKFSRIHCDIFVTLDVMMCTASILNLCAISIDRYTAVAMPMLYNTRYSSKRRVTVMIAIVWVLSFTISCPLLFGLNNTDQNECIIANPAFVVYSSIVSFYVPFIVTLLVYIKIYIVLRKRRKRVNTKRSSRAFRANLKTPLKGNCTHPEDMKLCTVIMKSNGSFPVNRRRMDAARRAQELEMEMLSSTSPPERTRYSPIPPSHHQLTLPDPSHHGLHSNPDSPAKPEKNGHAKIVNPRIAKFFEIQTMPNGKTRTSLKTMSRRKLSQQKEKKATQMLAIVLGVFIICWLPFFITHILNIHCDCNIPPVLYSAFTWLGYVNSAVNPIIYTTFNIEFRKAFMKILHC
Sequence of Sigma non-opioid intracellular receptor 1 (Q9R0C9 whole entry): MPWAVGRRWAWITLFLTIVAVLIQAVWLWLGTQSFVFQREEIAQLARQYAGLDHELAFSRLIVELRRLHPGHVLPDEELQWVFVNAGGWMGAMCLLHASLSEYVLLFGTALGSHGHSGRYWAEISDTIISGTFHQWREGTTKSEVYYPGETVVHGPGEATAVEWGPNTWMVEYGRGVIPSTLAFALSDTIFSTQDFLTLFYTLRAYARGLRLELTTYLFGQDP

Broadly, the IC50 is the concentration that gives 50% inhibition. In the case of `Cc1cccc(N2CCN(CCCc3cc(Cl)ccc3OCCc3ccccc3)CC2)n1`, the results for the half-inhibitory concentration (IC50) (on D(2) dopamine receptor; in assay [1]) were 293 nM and 415 nM, respectively. `CCCN(CCC)CCc1ccc(OC)c(OCCCc2ccccc2)c1`: the IC50 at D(2) dopamine receptor is above 1000 nM.

Consider `CCCN(CCC)CCc1cc(Br)ccc1OCCCc1ccccc1`, for which the half-maximal inhibitory concentration (IC50) came to 685 nM on D(2) dopamine receptor and 44 nM in assay [1]. For `Clc1ccc(OCCc2ccccc2)c(CCN2CCCC2)c1` the same measures were 69 nM and 36 nM.

In turn, `COc1ccc(CCN2CCCC2)cc1OCCc1ccccc1` showed an IC50 at D(2) dopamine receptor above 1000 nM.

Consider `Clc1ccc(OCCc2ccccc2)c(CCN2CCN(c3ncccn3)CC2)c1`, for which the IC50 is 143 nM on D(2) dopamine receptor and above 1000 nM in assay [1]. For `COc1ccccc1N1CCN(CCCc2cc(Cl)ccc2OCCc2ccccc2)CC1` the same measures were 16 nM and 319 nM. `Clc1ccc(OCCc2ccccc2)c(CCCN2CCN(c3ccccc3)CC2)c1` came in with an IC50 on D(2) dopamine receptor of 180 nM. In the case of `CCCN(CCC)CCc1ccc(OCCc2ccccc2)cc1OC`, the concentration for half-maximal inhibition (IC50) at D(2) dopamine receptor was above 1000 nM. The compound `COc1cccc(CCN2CCCC2)c1OCCc1ccccc1` registered a concentration for half-maximal inhibition (IC50) at D(2) dopamine receptor above 1000 nM. Turning to `CCCN(CCC)CCc1cccc(F)c1OCCc1ccccc1`, the IC50 on D(2) dopamine receptor was above 1000 nM; in assay [1], 22 nM. Consider `Clc1ccc(OCCc2ccccc2)c(CCCN2CCN(c3ccccn3)CC2)c1`, for which the IC50 came to 93 nM on D(2) dopamine receptor and 118 nM in assay [1].

In the case of `CCCN(CCC)CCc1cc(Br)cc(Br)c1OCCc1ccccc1`, the half-inhibitory concentration (IC50) is above 1000 nM on D(2) dopamine receptor and 774 nM in assay [1]. For `CCCN(CCC)CCc1ccc(OC)c(OCc2ccccc2)c1.O=C(O)C(=O)O`, in that order: above 1000 nM and 28 nM. For `CCCN(CCC)CCc1cc(Cl)cc(Cl)c1OCCc1ccccc1` the same measures were above 1000 nM and 281 nM.

For the compound `COc1ccc(CCN2CCN(c3ccccn3)CC2)cc1OCCc1ccccc1`, the IC50 on D(2) dopamine receptor came out at 295 nM; in assay [1] it was 112 nM. `CCCN(CCC)CCCCc1cc(Cl)ccc1OCCc1ccccc1`: the IC50 at D(2) dopamine receptor was above 1000 nM; in assay [1] it was 26 nM.

In the case of `CCCN(CCC)CCc1cc(Cl)ccc1OCc1ccccc1`, the results for the concentration for half-maximal inhibition (IC50) (at D(2) dopamine receptor; in assay [1]) were 337 nM and 118 nM, respectively. In the case of `COc1ccc(CCN2CCOCC2)cc1OCCc1ccccc1`, the IC50 (on D(2) dopamine receptor; in assay [1]) was above 1000 nM in each case. For the compound `CCCN(CCC)CCc1cc(Cl)ccc1OCCCc1ccccc1`, the half-inhibitory concentration (IC50) at D(2) dopamine receptor amounted to 876 nM; in assay [1] it was 56 nM. As for `CCCN(CCC)CCc1ccc(OC)cc1OCCc1ccccc1`, the half-maximal inhibitory concentration (IC50) at D(2) dopamine receptor was above 1000 nM. On to `CCCN(CCC)CCc1ccc(OCCc2ccccc2)c(OC)c1`, for which the 50% inhibitory concentration (IC50) is above 1000 nM on D(2) dopamine receptor and 12 nM in assay [1]. At D(2) dopamine receptor, `CCCN(CCC)CCc1ccc(OC)c(OCCc2cccc(Cl)c2)c1` returned an IC50 above 1000 nM. Regarding `CCCN(CCC)CCc1ccc(OC)c(OCCc2ccc(OC)c(OC)c2)c1`, the IC50 in assay [1] came to 67 nM. Turning to `COc1cccc(CCN2CCN(c3ccccc3)CC2)c1OCCc1ccccc1`, the IC50 at D(2) dopamine receptor is 66 nM; in assay [1], 328 nM.

As to `CCCN(CCC)CCc1ccc(OC)c(OCCc2ccc(F)cc2)c1`, the IC50 was above 1000 nM at D(2) dopamine receptor and 1 nM in assay [1]. Take `CCCN(CCC)CCc1ccc(Cl)cc1OCCc1ccccc1`: the concentration for half-maximal inhibition (IC50) on D(2) dopamine receptor was above 1000 nM.

`CCCN(CCC)CCc1ccc(OC)c(OCCc2cccs2)c1` gave a half-maximal inhibitory concentration (IC50) at D(2) dopamine receptor above 1000 nM. For the compound `CCCN(CCCO)CCc1ccc(OC)c(OCCc2ccccc2)c1`, the IC50 at D(2) dopamine receptor is above 1000 nM; in assay [1], 19 nM. Turning to `COc1ccc(CCN)cc1OCCc1ccccc1`, the IC50 on D(2) dopamine receptor was above 1000 nM. Still for that read-out and setting: then `CCCN(CCC)CCc1ccc(O)c(OCCc2ccccc2)c1`, with above 1000 nM. The same measure, in the same setting: then `CCCNCCc1ccc(OC)c(OCCc2ccccc2)c1`, with above 1000 nM. For the compound `CCCN(CCC)CCc1cc(F)ccc1OCCc1ccccc1`, the 50% inhibitory concentration (IC50) on D(2) dopamine receptor is above 1000 nM; in assay [1], 13 nM. As for `CCCN(CCC)CCc1ccc(OC)c2c1-c1ccccc1CO2`, the results for the IC50 (on D(2) dopamine receptor; in assay [1]) were above 1000 nM and 990 nM, respectively. In turn, `CN1CCc2cccc3c2[C@H]1Cc1ccc(O)c(O)c1-3` [APOMORPHINE] gave an IC50 in assay [1] above 1000 nM.
